Source: PubChem (several laboratories)
This is a sample that favours compounds with a hit; in the whole collection about 9.8% have one here.
Calpain2 inh – inhibitors of pig calpain II, primary screen, biochemical, fluorogenic peptide substrate, 1536-well; purified calpain II, 30 min; inhibition, % at 16 µM; 220,000 tested, 0.37% active;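 active = inhibition above about 50%, limit read from the data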
Lmaj promast – Leishmania major promastigote growth inhibition, primary screen. Leishmania major promastigotes, resazurin fluorescence viability. inhibition, % at 10 µM. 200,000 tested, 9% active. AID 1063, 2008; in the data active = inhibition above about 50%;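 also: promastigotes grown with compound for 44 hours at 28 °C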
PMI act satM6P – human PMI activators, high substrate, primary screen, biochemical, fluorescence intensity, near-saturating mannose 6-phosphate | 190,000 tested, 0.34% active | Mannose-6-phosphate isomerase (Homo sapiens), P34949 | coupled PMI enzyme assay, resazurin fluorescence, 20 min; hits give high values; 1 = untreated enzyme, 0 = substrate-free blank | activation factor at 20 µM | AID 1216, 2008;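 active = activation factor of 2 or more at 20 µM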
Target sequence (P34949 whole entry, looked up): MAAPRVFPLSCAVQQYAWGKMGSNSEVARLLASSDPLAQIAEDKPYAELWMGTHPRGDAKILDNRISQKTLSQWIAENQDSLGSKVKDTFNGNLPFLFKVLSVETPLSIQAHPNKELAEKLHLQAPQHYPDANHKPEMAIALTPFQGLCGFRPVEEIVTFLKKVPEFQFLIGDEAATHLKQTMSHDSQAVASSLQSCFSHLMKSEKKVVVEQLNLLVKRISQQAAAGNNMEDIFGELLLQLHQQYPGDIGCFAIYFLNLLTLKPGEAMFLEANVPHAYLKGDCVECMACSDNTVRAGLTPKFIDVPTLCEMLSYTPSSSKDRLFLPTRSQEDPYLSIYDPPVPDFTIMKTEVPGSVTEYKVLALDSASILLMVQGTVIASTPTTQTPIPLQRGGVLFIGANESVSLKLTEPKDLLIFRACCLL
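test system = human PMI in coupled enzyme assay | medium = HEPES-buffered pH 7.4 with magnesium and detergent | also added = 1.0 mM mannose-6-phosphate substrate with 0.22 mM NADP+ | compound = 20 µM single dose | times = 20 min incubation at room temperature | measured by = resorufin fluorescence (Ex 544/Em 590 nm) from resazurin via diaphorase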
WT yeast gro inh – growth inhibition of WT strain, primary screen, mitochondrial fusion inhibitor project, WT and mutant strains, chemical genetic; mitochondrial fusion phenotypic screen; inhibition, % at 10 µM; 190,000 tested, 2.1% active; AID 1362, 2008; in the data active = inhibition above about 58%; tested in S. cerevisiae
PMI act – activators of human PMI, primary screen, biochemical, fluorescence intensity, near-Km mannose 6-phosphate; 190,000 tested, 0.005% active; AID 1214, 2008; purified human PMI, coupled resazurin fluorescence, 20 min; hits give high values; 1 = vehicle control, 0 substrate-free wells; activation factor at 20 µM; Mannose-6-phosphate isomerase (Homo sapiens), P34949;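 active = activation factor of 2 or more at 20 µM, relative to plate controls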
Rad51 HR inh – human RAD51 strand exchange inhibitors, primary screen, biochemical, fluorescence. hRad51 DNA strand exchange, fluorescence dequenching. inhibition, % at 10 µM. 200,000 tested, 0.085% active. AID 1385, 2008;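 active = inhibition above 40% at the single screening dose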;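 also: 0% = DMSO control wells and 100% = blanks with heterologous ssDNA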
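Test system: preformed human Rad51 ssDNA filaments. Compound dosing: single dose, 10 µM final compound. Incubation: filaments 15 min 37 °C, then compound 30 min. Technique: FRET fluorescence dequenching, excitation 485 nm, emission 520 nm. Read-out basis: percent inhibition from fluorescence, normalised to plate control and blank means. Benchmarks: plate controls and plate blanks.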
* marks the source's active call; other numbers are inactive results.

For O=C(CN1C(=O)/C(=C\c2ccc(F)cc2)Oc2ccccc21)N1CCN(c2ccccn2)CC1 the results were Calpain2 inh inactive, Lmaj promast -2, PMI act satM6P 1.1, WT yeast gro inh 1, PMI act 0.9 and Rad51 HR inh 19.
CCn1cc(CNC(=O)c2cccc([N+](=O)[O-])c2)cn1 was read as Calpain2 inh -2, Lmaj promast 89*, PMI act satM6P 1.1, WT yeast gro inh -6, PMI act 1 and Rad51 HR inh -7.
For COc1ccc(CCn2c(SCCN3CCCCC3)nc3ccccc3c2=O)cc1OC the results were Calpain2 inh 30, Lmaj promast 100*, PMI act satM6P 0.9, WT yeast gro inh 23, PMI act 0.9 and Rad51 HR inh -4.
`Cc1nn2c(NCCCN(C)C)c3c(nc2c1-c1ccccc1)CCC3` gave Calpain2 inh -34, Lmaj promast 100*, PMI act satM6P 1, WT yeast gro inh 23, PMI act 1 and Rad51 HR inh -4.
For CCOc1cc2c3c(c1)C1(C(=O)N3C(C)(C)CC2C)C(C#N)=C(N)N2C(=C1C#N)Nc1ccccc12 (stereo not drawn) the results were Calpain2 inh 6, Lmaj promast 66*, PMI act satM6P 0.5, WT yeast gro inh 19, PMI act 0.8 and Rad51 HR inh -5.
Screening CC(C)=C1SC(N2CCN(c3cccc(Cl)c3)CC2)=NC1=O returned Calpain2 inh 11, Lmaj promast 68*, PMI act satM6P 0.9, WT yeast gro inh 6, PMI act 0.9 and Rad51 HR inh 0.
For COc1cc(-c2ncc3ccccn23)cc(OC)c1OC the results were Calpain2 inh -286, Lmaj promast 26, PMI act satM6P 0.8, WT yeast gro inh 6 and PMI act 0.8.
For CC1=Cc2ccccc2C(C#N)N1C(=O)c1ccccc1 (stereo not drawn) the results were Calpain2 inh -1, Lmaj promast 11, PMI act satM6P 1, WT yeast gro inh -12, PMI act 1.1 and Rad51 HR inh -12.
`C(=C/c1ccnc2nc(SC/C=C/c3ccccc3)nn12)/c1ccccc1` gave Calpain2 inh -34, Lmaj promast -4, PMI act satM6P 0.9, WT yeast gro inh -4, PMI act 0.9 and Rad51 HR inh -3.
`COc1cccc(-n2nc(C(N)=O)c(O)cc2=O)c1` gave Calpain2 inh -19, Lmaj promast -5, PMI act satM6P 1, WT yeast gro inh 1, PMI act 1.1 and Rad51 HR inh -3.
`O=C(CN(Cc1ccc(Cl)c(Cl)c1)S(=O)(=O)c1ccccc1)N/N=C\c1ccc2c(c1)OCO2` gave Calpain2 inh 17, Lmaj promast 88*, PMI act satM6P 0.9, WT yeast gro inh 53 and PMI act 0.9.
For Cc1nn(C)cc1CN(C)Cc1c(C(=O)N(C)Cc2ccccc2)nc2ccccn12 the results were Calpain2 inh -26, Lmaj promast 3, PMI act satM6P 1.1, WT yeast gro inh -7, PMI act 1 and Rad51 HR inh 4.
CN1C=CC(=CC=C2C=CC(=O)C=C2)C=C1 was read as Calpain2 inh -27 and Rad51 HR inh -31.
O=C(Nc1ccc(N2CCCC2)cc1)c1ccccc1F was read as Calpain2 inh -11, Lmaj promast 100*, PMI act satM6P 0.7, WT yeast gro inh 14, PMI act 0.8 and Rad51 HR inh 5.
`CC1N(C)c2cc(NC(=O)c3ccco3)c(P(=O)(Nc3ccc([N+](=O)[O-])cc3)N3CCOCC3)cc2C1(C)C` (stereo not drawn) gave Calpain2 inh -93, Lmaj promast 55*, PMI act satM6P 0.7, WT yeast gro inh 11, PMI act 0.8 and Rad51 HR inh 1.
`COc1ccc(OCC(=O)Nc2sc3c(c2C(=O)NCC2CCCO2)CCC3)cc1` (stereo not drawn) gave Calpain2 inh -12, Lmaj promast -4, PMI act satM6P 0.9, WT yeast gro inh 4, PMI act 0.8 and Rad51 HR inh 1.
For O=C(N/N=C/c1ccccc1O)c1cc(=O)[nH]c2ccccc12 the results were Calpain2 inh -7, Lmaj promast 99*, PMI act satM6P 1.1, WT yeast gro inh 5, PMI act 1 and Rad51 HR inh -2.
Clc1ccc(-n2cccc2CN2CCc3c([nH]c4ccccc34)C2c2ccccn2)nc1 (stereo not drawn) was read as Calpain2 inh -70, Lmaj promast 96*, PMI act satM6P 0.6, WT yeast gro inh 49, PMI act 0.8 and Rad51 HR inh -10.
`O=C(Nc1ccc(Cl)cc1)[C@@H]1[C@@H]2C(=O)N(c3ccc4ccccc4c3)C(=O)[C@@H]2[C@H]2C=CC=NN21` gave Calpain2 inh -124, Lmaj promast 1, PMI act satM6P 2*, WT yeast gro inh 6, PMI act 1.5 and Rad51 HR inh 0.
`O=C(Nc1cccc(C(F)(F)F)c1)Nc1ccc(N2CCCC2)c(S(=O)(=O)Nc2ccccc2Cl)c1` gave Calpain2 inh 9, Lmaj promast 100*, PMI act satM6P 1.4, WT yeast gro inh -1, PMI act 1.3 and Rad51 HR inh -8.
`CCN1C(=O)[C@H]2[C@H]3[C@H](O)[C@H](O)C/C(=N\O[C@H](C)c4cn([C@H](CO)Cc5ccccc5)nn4)[C@@H]3CC[C@H]2C1=O` gave Calpain2 inh -10, Lmaj promast -6, PMI act satM6P 1, WT yeast gro inh -2 and PMI act 1.1.
For Cc1ccc(NC(=O)c2ccc(NCCc3ccccc3)c([N+](=O)[O-])c2)cc1F the results were Calpain2 inh 21, Lmaj promast 89*, PMI act satM6P 1.1, WT yeast gro inh 22, PMI act 1 and Rad51 HR inh -28.
For CCCCC(=O)O[C@H]1CC[C@H]2[C@@H]3CCc4cc(O)ccc4[C@H]3CC[C@]12C the results were Calpain2 inh 25, Lmaj promast -5, PMI act satM6P 0.8, WT yeast gro inh 91*, PMI act 0.8 and Rad51 HR inh -2.
For CN1c2ccccc2C(C)(C)[C@]12C=Cc1cc(O)ccc1O2 the results were Calpain2 inh 11, Lmaj promast 99*, PMI act satM6P 0.8, WT yeast gro inh 26, PMI act 0.8 and Rad51 HR inh -1.
`CCOc1ccc(C(=O)NC(=S)N(Cc2ccccc2)Cc2ccccc2)cc1` gave Calpain2 inh 8, Lmaj promast 57*, PMI act satM6P 1.1, WT yeast gro inh 12, PMI act 1 and Rad51 HR inh -12.
`Cn1cnc([N+](=O)[O-])c1Oc1ccc2ccccc2c1` gave Calpain2 inh 14, Lmaj promast 81*, PMI act satM6P 0.5, WT yeast gro inh 17, PMI act 0.8 and Rad51 HR inh -4.
